In brackets after ≈: the same amount, converted by molar mass.
Experiments:
P388 [1] = test: In vivo antileukemic activity against P388 leukemia at dose 25 mp/kg administered intraperitoneally; format: functional, Mus musculus
In short: (§1)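 BDF1 mice implanted ip with 10^6 P388 cells. Compound given ip as aqueous solution containing 3 equiv of L-lactic acid on days 1-5. Activity expressed as T/C (%); T/C ≥ 125% taken as statistically significant antileukemic activity.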

HeLa = test: In vitro cytotoxicity against HeLa S3 cell lines; format: functional, cell-based; conditions: Homo sapiens
P388 [2] = test: In vivo antileukemic activity against P388 leukemia at dose 25 mp/kg administered intraperitoneally (30 days survivors, 2/6)
P388 [3] = test: In vivo antileukemic activity against P388 leukemia at dose 50 mp/kg administered intraperitoneally; format: functional, Mus musculus; in short: as §1
P388 [4] = test: In vivo antileukemic activity against P388 leukemia at dose 100 mp/kg administered intraperitoneally; format: functional, Mus musculus; in short: as §1
P388 [5] = test: In vivo antileukemic activity against P388 leukemia at dose 12.5 mp/kg administered intraperitoneally; format: functional, Mus musculus
P388 [6] = test: In vivo antileukemic activity against P388 leukemia at dose 25 mp/kg administered intraperitoneally (30 days survivors, 3/6)
P388 [7] = test: In vivo antileukemic activity against P388 leukemia at dose 8 mp/kg administered intraperitoneally; format: functional, Mus musculus; in short: as §1
P388 [8] = test: In vivo antileukemic activity against P388 leukemia at dose 40 mp/kg administered intraperitoneally; format: functional, Mus musculus; in short: as §1
P388 [9] = test: In vivo antileukemic activity against P388 leukemia at dose 12.5 mp/kg administered intraperitoneally (30 days survivors, 3/6); format: functional, Mus musculus

O=c1c2cc([N+](=O)[O-])ccc2n2nnc3ccc(NCCNCCO)c1c32
T/C (P388 [1]): 133%
IC50 (HeLa): 0.12 µg/mL (≈ 0.326 µM)

COc1ccc2c(c1)c(=O)c1c(NCCCN(C)C)ccc3nnn2c31
IC50 (HeLa): 0.17 µg/mL (≈ 0.484 µM)

CN(C)CCNc1ccc2nnn3c4ccc(O)cc4c(=O)c1c23
T/C (P388 [2]): 260%
IC50 (HeLa): 0.1 µg/mL (≈ 0.309 µM)

O=c1c2ccccc2n2nnc3ccc(NCCNCCO)c1c32
IC50 (HeLa): 0.29 µg/mL (≈ 0.897 µM)
T/C (P388 [3]): 133%

CN(C)CCNc1ccc2nnn3c4ccccc4c(=O)c1c23
T/C (P388 [4]): 180%
IC50 (HeLa): 0.21 µg/mL (≈ 0.683 µM)

CCN(CC)CCNc1ccc2nnn3c4ccc([N+](=O)[O-])cc4c(=O)c1c23
T/C (P388 [5]): 122%
IC50 (HeLa): 0.12 µg/mL (≈ 0.315 µM)

CN(C)CCCNc1ccc2nnn3c4ccccc4c(=O)c1c23
T/C (P388 [4]): 133%
IC50 (HeLa): 0.28 µg/mL (≈ 0.871 µM)

O=c1c2cc(Cl)ccc2n2nnc3ccc(NCCNCCO)c1c32
T/C (P388 [1]): 133%
IC50 (HeLa): 0.16 µg/mL (≈ 0.447 µM)

COc1ccc2c(c1)c(=O)c1c(NCCN(C)C)ccc3nnn2c31
T/C (P388 [1]): 110%
IC50 (HeLa): 0.1 µg/mL (≈ 0.296 µM)

CN(C)CCCNc1ccc2nnn3c4ccc(O)cc4c(=O)c1c23
T/C (P388 [6]): 320%
IC50 (HeLa): 0.08 µg/mL (≈ 0.237 µM)

CN(C)CCNc1ccc2nnn3c4ccc(Cl)cc4c(=O)c1c23
T/C (P388 [1]): 110%
IC50 (HeLa): 0.1 µg/mL (≈ 0.293 µM)

Cc1ccc2c(c1)c(=O)c1c(NCCCN(C)C)ccc3nnn2c31
IC50 (HeLa): 0.15 µg/mL (≈ 0.447 µM)

Cc1ccc2c(c1)c(=O)c1c(NCCN(C)C)ccc3nnn2c31
T/C (P388 [4]): 130%
IC50 (HeLa): 0.17 µg/mL (≈ 0.529 µM)

CCN(CC)CCNc1ccc2nnn3c4ccc(Cl)cc4c(=O)c1c23
T/C (P388 [5]): 111%
IC50 (HeLa): 0.13 µg/mL (≈ 0.351 µM)

O=c1c2cc(O)ccc2n2nnc3ccc(NCCNCCO)c1c32
T/C (P388 [5]): 210%
IC50 (HeLa): 0.12 µg/mL (≈ 0.354 µM)

CCN(CC)CCNc1ccc2nnn3c4ccccc4c(=O)c1c23
T/C (P388 [4]): 160%
IC50 (HeLa): 0.42 µg/mL (≈ 1.25 µM)

CCN(CC)CCNc1ccc2nnn3c4ccc(O)cc4c(=O)c1c23
IC50 (HeLa): 0.05 µg/mL (≈ 0.142 µM)
T/C (P388 [7]): 190%

CN(C)CCCNc1ccc2nnn3c4ccc([N+](=O)[O-])cc4c(=O)c1c23
T/C (P388 [1]): 110%
IC50 (HeLa): 0.12 µg/mL (≈ 0.328 µM)

CCN(CC)CCNc1ccc2nnn3c4ccc(C)cc4c(=O)c1c23
T/C (P388 [8]): 133%
IC50 (HeLa): 0.21 µg/mL (≈ 0.601 µM)

CN(C)CCNc1ccc2nnn3c4ccc([N+](=O)[O-])cc4c(=O)c1c23
T/C (P388 [1]): 130%
IC50 (HeLa): 0.11 µg/mL (≈ 0.312 µM)

CN(C)CCCNc1ccc2nnn3c4ccc(Cl)cc4c(=O)c1c23
IC50 (HeLa): 0.13 µg/mL (≈ 0.365 µM)
T/C (P388 [3]): 111%

Cc1ccc2c(c1)c(=O)c1c(NCCNCCO)ccc3nnn2c31
IC50 (HeLa): 0.24 µg/mL (≈ 0.711 µM)

COc1ccc2c(c1)c(=O)c1c(NCCNCCO)ccc3nnn2c31
T/C (P388 [5]): 120%
IC50 (HeLa): 0.09 µg/mL (≈ 0.255 µM)

CCN(CC)CCNc1ccc2nnn3c4ccc(OC)cc4c(=O)c1c23
T/C (P388 [5]): 120%
IC50 (HeLa): 0.16 µg/mL (≈ 0.438 µM)

O=C1c2ccccc2C(=O)c2c(NCCNCCO)ccc(NCCNCCO)c21 [AMETANTRONE]
IC50 (HeLa): 0.17 µg/mL (≈ 0.412 µM)
T/C (P388 [9]): 300%

Reference: ChEMBL document CHEMBL1124989, “8-Substituted 5-[(aminoalkyl)amino]-6H-v-triazolo[4,5,1-de]acridin-6-ones as potential antineoplastic agents. Synthesis and biological activity” (J Med Chem, 1990)
